Test results taken from ChEMBL document CHEMBL1157638, “Fluorescent epigenetic small molecule induces expression of the tumor suppressor ras-association domain family 1A and inhibits human prostate xenograft” (J Med Chem, 2010).
Active and inactive are the calls of the source. The rule behind the calls is not given here.

Assays:
[1] = system: NCI-H226; test: Growth inhibition of human NCI-H226 cells assessed as cell growth at 10 nM relative to untreated control; assay type: functional; conditions: read-out: Activity
[2] = system: HT-29; test: Growth inhibition of human HT-29 cells assessed as cell growth at 1 nM relative to untreated control; assay type: functional; conditions: read-out: Activity
[3] = system: DU-145; test: Growth inhibition of human DU145 cells assessed as cell growth at 100 nM relative to untreated control; assay type: functional; conditions: read-out: Activity
In short: (§1)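 Run externally at the National Cancer Institute as a 59-cell-line panel screen, with concentrations up to 100 μM. Growth was scored relative to control, where negative growth or total cell kill was possible. Data are in the Supporting Information.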

[4] = system: MDA-MB-435; test: Growth inhibition of human MDA-MB-435 cells assessed as cell growth at 10 nM relative to untreated control; assay type: functional; conditions: read-out: Activity
[5] = system: DU-145; test: Growth inhibition of human DU145 cells assessed as cell growth at 1 uM relative to untreated control; assay type: functional; conditions: read-out: Activity; in short: as §1
[6] = system: PC-3; test: Cytostatic against human PC3 cells up to 30 uM after 24 hrs by trypan blue exclusion method; assay type: functional, cell-based
In short: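 PC-3 cells were seeded in triplicate at 1.5 × 10⁴ cells/well and grown in phenol red-free IMEM with 10% FBS at 37 °C, 5% CO₂. After 24 h they were treated with DMSO or 1, 5, 15, 30 or 60 μM compound for 24 h. Cells were then trypsinized, and live and dead cells were counted by 0.4% trypan blue exclusion on a hemocytometer. Values are mean ± SEM of three independent observations.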

[7] = system: 786-0; test: Growth inhibition of human 786-0 cells; assay type: functional
[8] = system: U-251; test: Growth inhibition of human U251 cells assessed as cell growth at 100 nM relative to untreated control; assay type: functional; conditions: read-out: Activity
[9] = system: RXF 393; test: Growth inhibition of human RXF393 cells assessed as cell growth at 1 uM relative to untreated control; assay type: functional; conditions: read-out: Activity
[10] = system: CCRF-CEM; test: Growth inhibition of human CCRF-CEM cells; assay type: functional
[11] = system: MOLT-4; test: Growth inhibition of human MOLT4 cells assessed as cell growth at 10 uM relative to untreated control; assay type: functional; conditions: read-out: Activity
[12] = system: OVCAR-3; test: Growth inhibition of human OVCAR-3 cells; assay type: functional; conditions: read-out: LC50 (the source's name)
[13] = system: NCI/ADR-RES; test: Growth inhibition of human NCI/ADR-RES cells assessed as cell growth at 100 nM relative to untreated control; assay type: functional; conditions: read-out: Activity
[14] = system: SF-295; test: Growth inhibition of human SF295 cells assessed as cell growth at 10 uM relative to untreated control; assay type: functional; conditions: read-out: Activity
[15] = system: PC-3; test: Growth inhibition of human PC3 cells assessed as cell growth at 10 nM relative to untreated control; assay type: functional; conditions: read-out: Activity
[16] = system: SN12C; test: Growth inhibition of human SN12C cells assessed as cell growth at 1 nM relative to untreated control; assay type: functional; conditions: read-out: Activity
[17] = system: SNB-19; test: Growth inhibition of human SNB19 cells assessed as cell growth at 1 uM relative to untreated control; assay type: functional; conditions: read-out: Activity
[18] = system: OVCAR-8; test: Growth inhibition of human OVCAR8 cells assessed as cell growth at 10 nM relative to untreated control; assay type: functional; conditions: read-out: Activity
[19] = system: SK-MEL-2; test: Growth inhibition of human SK-MEL-2 cells assessed as cell growth at 1 uM relative to untreated control; assay type: functional; conditions: read-out: Activity
[20] = system: SW-620; test: Growth inhibition of human SW620 cells assessed as cell growth at 100 nM relative to untreated control; assay type: functional; conditions: read-out: Activity
[21] = system: MDA-MB-231; test: Growth inhibition of human MDA-MB-231 cells assessed as cell growth at 1 uM relative to untreated control; assay type: functional; conditions: read-out: Activity
[22] = system: MOLT-4; test: Growth inhibition of human MOLT4 cells; assay type: functional
[23] = system: HL-60(TB); test: Growth inhibition of human HL-60(TB) cells assessed as cell growth at 1 uM relative to untreated control; assay type: functional; conditions: read-out: Activity
[24] = system: LOX IMVI; test: Growth inhibition of human LOXIMVI cells assessed as cell growth at 1 nM relative to untreated control; assay type: functional; conditions: read-out: Activity
[25] = system: SNB-19; test: Growth inhibition of human SNB19 cells assessed as cell growth at 10 nM relative to untreated control; assay type: functional; conditions: read-out: Activity
[26] = system: BT-549; test: Growth inhibition of human BT549 cells assessed as cell growth at 10 uM relative to untreated control; assay type: functional; conditions: read-out: Activity
[27] = system: NCI/ADR-RES; test: Growth inhibition of human NCI/ADR-RES cells assessed as cell growth at 1 nM relative to untreated control; assay type: functional; conditions: read-out: Activity
[28] = system: LOX IMVI; test: Growth inhibition of human LOXIMVI cells assessed as cell growth at 100 nM relative to untreated control; assay type: functional; conditions: read-out: Activity
[29] = system: OVCAR-5; test: Growth inhibition of human OVCAR5 cells assessed as cell growth at 1 uM relative to untreated control; assay type: functional; conditions: read-out: Activity
[30] = system: KM12; test: Growth inhibition of human KM12 cells assessed as cell growth at 100 nM relative to untreated control; assay type: functional; conditions: read-out: Activity
[31] = system: UO-31; test: Growth inhibition of human UO31 cells assessed as cell growth at 10 nM relative to untreated control; assay type: functional; conditions: read-out: Activity
[32] = system: OVCAR-8; test: Growth inhibition of human OVCAR8 cells assessed as cell growth at 1 uM relative to untreated control; assay type: functional; conditions: read-out: Activity
[33] = system: HOP-62; test: Growth inhibition of human HOP62 cells assessed as cell growth at 1 nM relative to untreated control; assay type: functional; conditions: read-out: Activity; in short: as §1
[34] = system: SNB-19; test: Growth inhibition of human SNB19 cells assessed as cell growth at 1 nM relative to untreated control; assay type: functional; conditions: read-out: Activity
[35] = system: KM12; test: Growth inhibition of human KM12 cells assessed as cell growth at 1 nM relative to untreated control; assay type: functional; conditions: read-out: Activity
[36] = system: T47D; test: Growth inhibition of human T47D cells; assay type: functional
[37] = system: HL-60(TB); test: Growth inhibition of human HL-60(TB) cells; assay type: functional; conditions: read-out: LC50 (the source's name)
[38] = system: M14; test: Growth inhibition of human M14 cells assessed as cell growth at 10 uM relative to untreated control; assay type: functional; conditions: read-out: Activity
[39] = system: MCF7; test: Growth inhibition of human MCF7 cells assessed as cell growth at 10 nM relative to untreated control; assay type: functional; conditions: read-out: Activity
[40] = system: TK-10; test: Growth inhibition of human TK10 cells assessed as cell growth at 10 uM relative to untreated control; assay type: functional; conditions: read-out: Activity
[41] = system: SK-MEL-2; test: Growth inhibition of human SK-MEL-2 cells assessed as cell growth at 10 uM relative to untreated control; assay type: functional; conditions: read-out: Activity
[42] = system: SK-MEL-28; test: Growth inhibition of human SK-MEL-28 cells assessed as cell growth at 100 nM relative to untreated control; assay type: functional; conditions: read-out: Activity
[43] = system: SK-MEL-2; test: Growth inhibition of human SK-MEL-2 cells assessed as cell growth at 1 nM relative to untreated control; assay type: functional; conditions: read-out: Activity
[44] = system: M14; test: Growth inhibition of human M14 cells assessed as cell growth at 100 nM relative to untreated control; assay type: functional; conditions: read-out: Activity
[45] = system: SNB-75; test: Growth inhibition of human SNB75 cells assessed as cell growth at 10 nM relative to untreated control; assay type: functional; conditions: read-out: Activity
[46] = system: U-251; test: Growth inhibition of human U251 cells assessed as cell growth at 10 nM relative to untreated control; assay type: functional; conditions: read-out: Activity
[47] = read-out: LC50 (the source's name)

COc1ccc2c(c1)[nH]c1c(C)c(OS(=O)(=O)c3cccc4c(N(C)C)cccc34)ccc12 showed a growth at 0.01 µM [1] of 88%, a growth at 0.001 µM [2] of 98% and a growth at 0.1 µM [3] of 103%. The growth at 0.01 µM [4] was 95%, the growth at 1 µM [5] was 7% and the Activity [6] was “Active”. The GI50 [7] was 5.42 µM, the TGI [7] was over 100 µM and the CC50 [7, 47] was over 100 µM. For the same compound, the growth at 0.1 µM [8] was 92%, the growth at 1 µM [9] was -29% and the GI50 [10] was 2.88 µM. For the same compound, the TGI [10] was over 100 µM, the CC50 [10, 47] was over 100 µM and the growth at 10 µM [11] was 7%. It also gave a CC50 [12] of over 100 µM, a growth at 0.1 µM [13] of 93% and a growth at 10 µM [14] of 1%. For the same compound, the growth at 0.01 µM [15] was 100%, the growth at 0.001 µM [16] was 96% and the growth at 1 µM [17] was 45%. It also gave a growth at 0.01 µM [18] of 103%, a growth at 1 µM [19] of 50% and a growth at 0.1 µM [20] of 95%. The growth at 1 µM [21] was 49%, the GI50 [22] was 4.19 µM and the TGI [22] was over 100 µM. The CC50 [22, 47] was over 100 µM, the growth at 1 µM [23] was -9% and the growth at 0.001 µM [24] was 95%. It also gave a growth at 0.01 µM [25] of 88%, a growth at 10 µM [26] of 13% and a growth at 0.001 µM [27] of 107%. It also gave a growth at 0.1 µM [28] of 91%, a growth at 1 µM [29] of 101% and a growth at 0.1 µM [30] of 97%. It also gave a growth at 0.01 µM [31] of 92%, a growth at 1 µM [32] of 44% and a growth at 0.001 µM [33] of 101%. It also gave a growth at 0.001 µM [34] of 97%, a growth at 0.001 µM [35] of 110% and a GI50 [36] of 3.06 µM. For the same compound, the TGI [36] was over 100 µM, the CC50 [36, 47] was over 100 µM and the CC50 [37] was over 100 µM. The growth at 10 µM [38] was 17%, the growth at 0.01 µM [39] was 86% and the growth at 10 µM [40] was 6%. It also gave a growth at 10 µM [41] of 18%, a growth at 0.1 µM [42] of 75% and a growth at 0.001 µM [43] of 115%. For the same compound, the growth at 0.1 µM [44] was 100%, the growth at 0.01 µM [45] was 118% and the growth at 0.01 µM [46] was 98%.
